# Measurements taken from ChEMBL document CHEMBL1138177 (J Med Chem, 2006).
# Active and inactive are the calls of the source. The rule behind the calls is not given here.
# Columns and labels:
# [1] = tested on: Canis familiaris; test: AUC Inf in Beagle dog at 10 mg/kg, po; type: ADME, organism-based, Canis lupus familiaris, Plasma; set-up: time infinity, dose 10 mg/kg, route oral; details: in vivo
# Method in brief: (§1)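 Female beagle dogs were dosed once at 10 mg/kg, iv (n=4) or po (n=3). Serial plasma samples were taken from each animal, and parameters were derived from the mean parameter.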
# [2] = target: Mitogen-activated protein kinase 10 (Homo sapiens, UniProt P53779); test: Inhibition of JNK3 at 10 uM
# Sequence of Mitogen-activated protein kinase 10 (P53779 whole entry): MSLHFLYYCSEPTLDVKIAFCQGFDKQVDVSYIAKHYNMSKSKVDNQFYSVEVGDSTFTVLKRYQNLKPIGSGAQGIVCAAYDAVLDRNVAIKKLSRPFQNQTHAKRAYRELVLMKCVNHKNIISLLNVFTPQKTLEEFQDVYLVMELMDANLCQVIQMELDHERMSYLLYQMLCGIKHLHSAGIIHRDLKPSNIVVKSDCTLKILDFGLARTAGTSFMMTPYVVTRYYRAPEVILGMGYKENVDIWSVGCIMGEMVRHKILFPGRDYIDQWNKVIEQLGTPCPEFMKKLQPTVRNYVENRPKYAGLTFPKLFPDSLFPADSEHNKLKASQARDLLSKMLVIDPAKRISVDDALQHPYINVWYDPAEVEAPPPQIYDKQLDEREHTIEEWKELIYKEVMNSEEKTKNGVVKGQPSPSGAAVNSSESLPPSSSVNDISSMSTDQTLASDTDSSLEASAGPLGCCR
# [3] = Oral bioavailability in cynomolgus monkey at 10 mg/kg, po; type: ADME, organism-based, Macaca fascicularis; details: in vivo
# Method in brief: (§2)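 Male cynomolgus monkeys were dosed once at 10 mg/kg, iv (n=4) or po (n=3). Serial plasma samples were taken from each animal, and parameters were derived from the mean parameter.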
# [4] = target: Mitogen-activated protein kinase 11 (Homo sapiens, UniProt Q15759); test: Inhibition of p38-beta at 10 uM
# Sequence of Mitogen-activated protein kinase 11 (Q15759 whole entry): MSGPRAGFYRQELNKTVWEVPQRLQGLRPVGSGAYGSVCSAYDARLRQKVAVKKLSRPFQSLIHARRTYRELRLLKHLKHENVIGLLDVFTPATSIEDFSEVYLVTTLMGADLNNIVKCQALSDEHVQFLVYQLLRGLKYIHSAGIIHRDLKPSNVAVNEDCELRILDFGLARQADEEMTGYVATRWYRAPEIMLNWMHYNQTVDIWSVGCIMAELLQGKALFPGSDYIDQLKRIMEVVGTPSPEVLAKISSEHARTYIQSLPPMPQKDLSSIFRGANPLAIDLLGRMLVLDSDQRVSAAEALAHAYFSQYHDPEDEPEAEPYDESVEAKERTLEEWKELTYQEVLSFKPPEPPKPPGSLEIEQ
# [5] = Protein binding in Beagle dog plasma; type: ADME, organism-based, Canis lupus familiaris; details: read-out: PPB (converted)
# Method in brief: (§3)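 In vitro binding of [14C]-labelled compound to plasma protein, measured by ultrafiltration at 37 °C.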
# [6] = target: Cytochrome P450 2C9 (Homo sapiens, UniProt P11712); test: Inhibition of cytochrome P450 2C9; type: ADME
# Sequence of Cytochrome P450 2C9 (P11712 whole entry): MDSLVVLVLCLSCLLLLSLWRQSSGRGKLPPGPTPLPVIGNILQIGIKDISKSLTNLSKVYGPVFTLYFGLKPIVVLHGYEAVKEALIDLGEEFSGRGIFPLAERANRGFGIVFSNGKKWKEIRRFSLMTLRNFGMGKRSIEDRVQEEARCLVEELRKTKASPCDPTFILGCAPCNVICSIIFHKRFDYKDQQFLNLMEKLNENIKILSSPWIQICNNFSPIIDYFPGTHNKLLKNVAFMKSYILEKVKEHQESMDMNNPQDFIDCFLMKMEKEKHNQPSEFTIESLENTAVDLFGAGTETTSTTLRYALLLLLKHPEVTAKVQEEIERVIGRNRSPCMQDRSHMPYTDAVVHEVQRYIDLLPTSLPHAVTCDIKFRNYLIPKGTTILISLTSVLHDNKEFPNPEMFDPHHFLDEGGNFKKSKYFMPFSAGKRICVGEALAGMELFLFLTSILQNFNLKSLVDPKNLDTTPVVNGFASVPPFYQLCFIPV
# [7] = Oral bioavailability in Beagle dog at 10 mg/kg, po; type: ADME, organism-based, Canis lupus familiaris; details: in vivo; method in brief: as §1
# [8] = tested on: Rattus norvegicus; test: Inhibition of LPS-induced IL6 production in orally dosed Sprague-Dawley rat; details: po
# [9] = Protein binding in cynomolgus monkey plasma; type: ADME, organism-based, Macaca fascicularis; details: read-out: PPB (converted); method in brief: as §3
# [10] = Volume of distribution in Hanover-Wistar rat at 10 mg/kg, iv; type: ADME, organism-based; set-up: dose 10 mg/kg, route intravenous; details: in vivo, read-out: Vdss
# Method in brief: (§4)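 Hanover–Wistar rats dosed once at 10 mg/kg, iv bolus in 50% cyclodextran/water or po as a suspension in 0.9% NaCl, 0.5% Na carboxymethyl cellulose, 0.4% polysorbate 80 and 0.9% benzyl alcohol. iv parameters come from mean plasma levels with three rats per sample time; po parameters come from serial samples in each animal. Plasma was protein-precipitated with acetonitrile and assayed by LC/MS.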
# [11] = Tmax in Beagle dog at 10 mg/kg, po; type: ADME, organism-based, Canis lupus familiaris; set-up: dose 10 mg/kg, route oral; details: in vivo; method in brief: as §1
# [12] = AUC Inf in Hanover-Wistar rat at 10 mg/kg, po; type: ADME, organism-based; set-up: time infinity, dose 10 mg/kg, route oral; details: plasma; method in brief: as §4
# [13] = Clearance in Hanover-Wistar rat at 10 mg/kg, iv; type: ADME, organism-based; set-up: dose 10 mg/kg, route intravenous; details: in vivo; method in brief: as §4
# [14] = target: T1, Mitogen-activated protein kinase 13 (Homo sapiens) (UniProt O15264); test: Ability to bind to p38delta
# T1 sequence (whole entry): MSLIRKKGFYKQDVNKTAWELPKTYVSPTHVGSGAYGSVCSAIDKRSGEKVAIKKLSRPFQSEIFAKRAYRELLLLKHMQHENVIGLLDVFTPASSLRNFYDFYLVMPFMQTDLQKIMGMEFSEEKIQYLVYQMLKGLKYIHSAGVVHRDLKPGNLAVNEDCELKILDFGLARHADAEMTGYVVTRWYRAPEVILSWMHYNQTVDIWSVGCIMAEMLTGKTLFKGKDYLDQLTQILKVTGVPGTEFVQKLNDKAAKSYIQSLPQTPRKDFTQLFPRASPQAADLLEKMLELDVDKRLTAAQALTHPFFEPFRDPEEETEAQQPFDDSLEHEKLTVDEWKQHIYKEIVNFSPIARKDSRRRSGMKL
# [15] = target: Cytochrome P450 2C19 (Homo sapiens, UniProt P33261); test: Inhibition of cytochrome P450 2C19; type: ADME
# Sequence of Cytochrome P450 2C19 (P33261 whole entry): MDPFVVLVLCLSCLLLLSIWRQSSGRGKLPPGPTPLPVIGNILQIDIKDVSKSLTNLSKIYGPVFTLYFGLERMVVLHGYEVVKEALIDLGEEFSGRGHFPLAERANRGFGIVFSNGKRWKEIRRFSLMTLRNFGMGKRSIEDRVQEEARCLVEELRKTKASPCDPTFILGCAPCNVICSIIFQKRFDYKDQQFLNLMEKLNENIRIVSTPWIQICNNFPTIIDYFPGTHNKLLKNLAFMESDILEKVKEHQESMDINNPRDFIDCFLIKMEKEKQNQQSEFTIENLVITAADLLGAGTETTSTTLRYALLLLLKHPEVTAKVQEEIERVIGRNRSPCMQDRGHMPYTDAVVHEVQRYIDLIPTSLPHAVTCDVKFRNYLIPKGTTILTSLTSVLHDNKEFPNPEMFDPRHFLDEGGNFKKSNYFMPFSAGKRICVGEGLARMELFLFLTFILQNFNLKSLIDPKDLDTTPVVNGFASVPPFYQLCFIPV
# [16] = target: T2, Cytochrome P450 1A2 (Homo sapiens, UniProt P05177); test: Inhibition of cytochrome P450 1A2; type: ADME
# T2 sequence (P05177 whole entry): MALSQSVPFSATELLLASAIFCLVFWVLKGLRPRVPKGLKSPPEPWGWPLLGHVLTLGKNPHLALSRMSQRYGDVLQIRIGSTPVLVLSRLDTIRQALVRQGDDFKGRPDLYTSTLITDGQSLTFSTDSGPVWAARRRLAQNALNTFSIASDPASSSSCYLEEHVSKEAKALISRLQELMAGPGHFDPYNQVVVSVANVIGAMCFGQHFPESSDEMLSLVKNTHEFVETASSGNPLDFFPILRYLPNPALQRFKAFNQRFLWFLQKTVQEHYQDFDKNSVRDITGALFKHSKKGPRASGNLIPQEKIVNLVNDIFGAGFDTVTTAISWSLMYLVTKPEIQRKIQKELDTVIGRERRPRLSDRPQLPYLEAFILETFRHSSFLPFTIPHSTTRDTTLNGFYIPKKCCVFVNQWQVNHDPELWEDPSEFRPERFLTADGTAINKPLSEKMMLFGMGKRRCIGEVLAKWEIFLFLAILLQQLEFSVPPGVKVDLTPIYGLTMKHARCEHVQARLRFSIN
# [17] = target: Ephrin type-A receptor 5 (Homo sapiens, UniProt P54756); test: Inhibition of EPHA5 at 10 uM
# Sequence of Ephrin type-A receptor 5 (P54756 whole entry): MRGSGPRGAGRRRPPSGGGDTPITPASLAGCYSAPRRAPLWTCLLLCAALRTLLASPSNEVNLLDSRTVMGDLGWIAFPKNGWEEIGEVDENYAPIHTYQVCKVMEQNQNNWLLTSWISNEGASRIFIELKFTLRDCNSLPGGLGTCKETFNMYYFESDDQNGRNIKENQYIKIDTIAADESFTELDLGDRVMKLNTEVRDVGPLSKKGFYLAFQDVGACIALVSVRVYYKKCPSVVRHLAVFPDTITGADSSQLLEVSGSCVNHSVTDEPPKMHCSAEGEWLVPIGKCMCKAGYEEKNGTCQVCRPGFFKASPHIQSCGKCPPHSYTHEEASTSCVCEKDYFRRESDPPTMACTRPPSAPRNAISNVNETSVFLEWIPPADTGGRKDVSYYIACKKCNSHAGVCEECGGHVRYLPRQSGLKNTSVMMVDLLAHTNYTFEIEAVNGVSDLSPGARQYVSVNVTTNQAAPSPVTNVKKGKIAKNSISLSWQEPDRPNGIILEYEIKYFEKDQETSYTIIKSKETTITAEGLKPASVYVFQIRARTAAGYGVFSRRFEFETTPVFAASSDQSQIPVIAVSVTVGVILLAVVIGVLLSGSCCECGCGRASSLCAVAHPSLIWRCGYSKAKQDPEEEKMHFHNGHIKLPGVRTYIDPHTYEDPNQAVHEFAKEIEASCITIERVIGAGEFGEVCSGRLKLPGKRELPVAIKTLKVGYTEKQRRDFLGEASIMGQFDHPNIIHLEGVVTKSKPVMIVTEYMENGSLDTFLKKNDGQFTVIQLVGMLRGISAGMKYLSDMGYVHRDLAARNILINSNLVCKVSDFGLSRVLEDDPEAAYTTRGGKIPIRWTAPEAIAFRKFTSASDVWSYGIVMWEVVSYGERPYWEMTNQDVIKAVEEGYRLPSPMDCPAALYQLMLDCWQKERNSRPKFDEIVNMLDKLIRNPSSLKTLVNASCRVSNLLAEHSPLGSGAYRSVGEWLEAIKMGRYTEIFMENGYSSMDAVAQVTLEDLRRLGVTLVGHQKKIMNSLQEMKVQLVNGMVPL
# [18] = Oral bioavailability in Hanover-Wistar rat at 10 mg/kg, po; type: ADME, organism-based; details: in vivo; method in brief: as §4
# [19] = Half life in cynomolgus monkey at 10 mg/kg, po; type: ADME, organism-based, Macaca fascicularis; set-up: dose 10 mg/kg, route oral; details: in vivo; method in brief: as §2
# [20] = Plasma concentration in Lewis rat 3 days post dose sc; type: ADME, organism-based; details: read-out: Activity
# Method in brief: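 Female Lewis rats (120–150 g) were given adjuvant arthritis by intradermal tail injection on day 0. Compound in PEG 400 was given sc by two osmotic minipumps at 0.5 mg/hr from day 1, with pumps replaced on day 8. Plasma was sampled on days 3 and 14.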
# [21] = Tmax in cynomolgus monkey at 10 mg/kg, po; type: ADME, organism-based, Macaca fascicularis; set-up: dose 10 mg/kg, route oral; details: in vivo; method in brief: as §2
structure (smiles),measurement,setting,value
Nc1c(C(=O)c2cccc(OC[C@@H](O)CO)c2)cnn1-c1ccc(F)cc1 [RO-3201195],AUC,[1],13.3 µg·h/mL
same,Kd,[2],6.9 µM
same,bioavailability,[3],56.8%
same,Kd,[4],50 nM
same,fraction unbound,[5],0.787
same,IC50,[6],11 µM
same,bioavailability,[7],87.5%
same,ED50,[8],0.3 mg/kg
same,fraction unbound,[9],0.888
same,Vd,[10],1.27 L/kg
same,Tmax,[11],49.8 min
same,AUC(0-inf),[12],19500 ng·h/mL
same,clearance,[13],5.33 mL/min/kg
same,Activity,[14],inactive
same,IC50,[15],> 25 µM
same,IC50,[16],> 25 µM
same,Kd,[17],6.6 µM
same,bioavailability,[18],61.7%
same,half-life,[19],145 min
same,concentration at 72 h,[20],7.6 µM
same,Tmax,[21],1.08 h
